Screening data from PubChem.
Shown are actives, neighbours in structure and some others; about 1.4% of the full set was active somewhere.
IDE inh – human IDE inhibitors in live cells, primary screen, fluorescence polarization, HEK cells, FAbetaB substrate | Insulin-degrading enzyme (Homo sapiens), P14735 | FAbetaB cleavage | inhibition, % at 5.59 µM | 320,000 tested, 0.41% active | AID 434962, 2010;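 active means percent inhibition above the average of all tested compounds plus 3 SD, set per screening campaign, cut at about 16% in these data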;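 further: IDE supplied by intact live HEK cells; FP after avidin binding of uncleaved biotin substrate so inhibition keeps polarization high; 0% = DMSO wells and 100% = 60 µM reference IDE inhibitor Ii1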
Target sequence (P14735 whole entry, looked up): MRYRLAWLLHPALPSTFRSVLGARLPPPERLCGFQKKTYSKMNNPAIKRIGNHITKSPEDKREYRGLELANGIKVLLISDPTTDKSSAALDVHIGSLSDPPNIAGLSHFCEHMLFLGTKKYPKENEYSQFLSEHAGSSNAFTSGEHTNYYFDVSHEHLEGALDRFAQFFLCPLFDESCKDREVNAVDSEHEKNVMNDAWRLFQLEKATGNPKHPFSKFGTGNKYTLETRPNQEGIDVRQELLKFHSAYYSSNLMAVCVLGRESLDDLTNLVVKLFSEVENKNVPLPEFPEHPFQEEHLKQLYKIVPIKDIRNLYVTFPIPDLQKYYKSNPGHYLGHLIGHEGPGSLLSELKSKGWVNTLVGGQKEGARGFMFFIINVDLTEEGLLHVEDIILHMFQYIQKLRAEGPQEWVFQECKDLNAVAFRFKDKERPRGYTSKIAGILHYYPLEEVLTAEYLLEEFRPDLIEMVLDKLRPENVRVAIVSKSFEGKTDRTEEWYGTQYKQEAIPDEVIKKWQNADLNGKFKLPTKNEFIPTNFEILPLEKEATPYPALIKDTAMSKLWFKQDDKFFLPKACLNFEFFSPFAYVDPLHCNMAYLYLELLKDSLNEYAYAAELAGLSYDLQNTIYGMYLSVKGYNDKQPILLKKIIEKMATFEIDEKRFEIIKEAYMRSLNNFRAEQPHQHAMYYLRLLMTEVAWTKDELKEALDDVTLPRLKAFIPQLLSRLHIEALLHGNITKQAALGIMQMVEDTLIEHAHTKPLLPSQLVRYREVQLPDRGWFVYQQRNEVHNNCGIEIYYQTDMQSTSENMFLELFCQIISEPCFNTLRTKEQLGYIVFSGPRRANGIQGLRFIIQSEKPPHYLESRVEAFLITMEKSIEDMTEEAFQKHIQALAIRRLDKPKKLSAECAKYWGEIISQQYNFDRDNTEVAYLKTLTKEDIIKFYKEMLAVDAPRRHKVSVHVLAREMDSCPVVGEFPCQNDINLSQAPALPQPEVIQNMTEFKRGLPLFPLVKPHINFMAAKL
IDE cell activ – human IDE activators in live cells, primary screen, fluorescence polarization, HEK cells, FAbeta-B substrate; Insulin-degrading enzyme (Homo sapiens), P14735; FAbeta-B cleavage; 0% vehicle, 100% cell-free pure enzyme wells; activation, % at 5.96 µM; 340,000 tested, 0.073% active;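 active means activation above the mean of all tested compounds plus 3 SD, set per screening campaign, cut at about 17% in these data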
TPT1 inhibitor – Candida albicans TPT1 enzyme inhibitors, primary screen, biochemical, fluorescence polarization; recombinant caTPT1, FP RNA substrate dephosphorylation; AID 1962, 2009; inhibition, % at 5 µM; 300,000 tested, 0.81% active; tRNA 2'-phosphotransferase TPT1 (Candida albicans SC5314);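 active means inhibition above the mean of all tested compounds plus 3 SD, set per screening campaign, cut at about 24% in these data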;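 further: plate controls were DMSO alone for no effect and ferristatin control at 100 nM for full effect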
CSN inh – inhibitors of CSN-mediated cullin deneddylation, primary screen, biochemical, fluorescence polarization, uHTS | COP9 signalosome complex subunit 5 (Homo sapiens), Q92905 | Purified CSN, SCF-Nedd8-OG deneddylation | AID 651999, 2013 | 360,000 tested, 0.38% active | inhibition, % at 12.5 µM;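 active means pattern-corrected inhibition above about 35%, with an unprinted fluorescence ratio check between 0.5 and 1.5, limit read from the data, passing the limit was not always enough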;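 further: 0% = enzyme with substrate and 100% = substrate without enzyme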
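Assay system: HEK293T-derived human Csn5 enzyme; quantity: 0.24 nM enzyme; medium: Tris/NaCl/DTT buffer, pH 7.5; also added: substrate SCFSkp2-Nedd8OG, 10 nM; doses: 12.5 µM compound; schedule: 90 min reaction at room temperature; signal: FP; read-out: % inhibition of substrate cleavage by Csn5; benchmarks: substrate-only high control, full reaction low control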
HNF4A DNA FP – change in binding of human HNF4A to DNA, primary screen, biochemical, fluorescence polarization, FITC-DNA. Hepatocyte nuclear factor 4-alpha (Homo sapiens), P41235. 1 h. activity change, % at 10 µM. 360,000 tested, 0.3% active; in the data active means activity change above about 30%, passing the limit was not always enough
IDE inh confirm – human IDE inhibitors in live cells, confirmation, fluorescence polarization, HEK cells, FAbetaB substrate. shares compounds with IDE inh. FAbetaB cleavage. inhibition, % at 5.59 µM. 1,200 tested, 51% active. AID 435028, 2010;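 active means mean inhibition across triplicate wells above the cutoff set by the earlier primary insulin-degrading enzyme screen, cut at about 16% in these data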;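 further: 0% = DMSO wells and 100% = 60 µM reference IDE inhibitor Ii1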
HEK cytotox – cytotoxicity in HEK cells, cytotoxicity control for IDE inhibitor project, cell-based, luminescence. shares compounds with IDE inh. HEK293 cytotoxicity, ATP luminescence. inhibition, % at 5.59 µM. 1,200 tested, 28% active. AID 449730, 2010; in the data active means inhibition above about 22%;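 further: 0% = vehicle wells and 100% = reference cytotoxic drug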
* marks the source's active call; other numbers are inactive results; x = not tested or not shown.

SMILES	IDE inh	IDE cell activ	TPT1 inhibitor	CSN inh	HNF4A DNA FP	IDE inh confirm	HEK cytotox
CC(=O)O[C@@H]1C[C@H]2C(C)(C)C(=O)C=C[C@]2(C)[C@H]2CC[C@@]3(C)[C@H](c4ccoc4)OC(=O)[C@H]4O[C@]43[C@@]21C	18*	-41	0	15	-1	7	58*
COc1cc2c(cc1OC)C(c1ccc3c(c1)Cc1ccccc1-3)OC(=O)C2 (stereo not drawn)	x	x	x	-2	-2	x	x
O=C(CN1C(=O)c2ccccc2C1=O)C(O)CN1C(=O)c2ccccc2C1=O (stereo not drawn)	x	x	x	1	0	x	x
COc1cc(/C=C/c2cc(C(F)(F)F)[nH]c(=O)n2)cc(OC)c1OC	x	3	x	6	-1	x	x
CSCc1cc(C(=O)NC2CC2)c(N)s1	x	x	x	5	5	x	x
COc1ccc(N)c2c1C(=O)c1ccccc1C2=O	2	5	-1	3	2	x	x
O=C(COC(=O)c1cccnc1Cl)Nc1nc(-c2ccccc2)cs1	26*	-15	1	-4	1	6	12
CN1CCN(c2cccc3c2S(=O)(=O)N[C@@H](Cc2ccccc2)CO3)CC1	x	x	x	-7	1	x	x
COc1ccc(-c2ccc(C#N)c(SCC(=O)Nc3sc4c(c3C#N)CCC4)n2)cc1	-2	2	21	3	4	x	x
O=C(C1=C[C@H](C2CCCCC2)C[C@H](OCc2ccc(CO)cc2)O1)N1CCN(Cc2ccccc2)CC1	7	0	-2	2	0	x	x
COc1ccc(CNC(=O)c2ccc(-n3ccnc3)c3ccoc23)cc1OC	x	x	x	1	-1	x	x
O=C(OC1CC2CC1[C@H]1CCCCN1C2=O)N1CCC(c2ccccc2)CC1 (stereo partly drawn)	x	x	x	-4	-1	x	x
CCOC(=O)[C@]12CCC=C1N(Cc1ccco1)C(=O)[C@H](CC(=O)NCCCOC)C2	x	x	x	-1	0	x	x
COc1ccc2[nH]c3c(NCc4ccco4)ncnc3c2c1	38*	x	2	x	x	18*	15
O=C(c1ccc2ncsc2c1)N1CCN(c2nc3ccccc3s2)CC1	25*	-18	-4	1	-1	13	42*
C=CCN1C(=O)C(O)(CC(=O)c2ccc(-n3cccc3)cc2)c2ccccc21 (stereo not drawn)	5	1	-2	-4	8	x	x
O=C(COC(=O)c1ccccc1O)Nc1cccnc1Cl	1	5	-1	-6	1	x	x
O=c1onc(-c2ccccc2)c2ccccc12	16*	9	-3	6	-3	7	3
CCOc1cc(/C=C2\SC(=S)N(NS(=O)(=O)c3ccc(C)cc3)C2=O)ccc1O	35*	-32	18	32	14	84*	9
NC1=NC(=O)/C(=C/c2ccc(Br)cc2)S1	-4	-1	-2	-1	-4	x	x
CCC(=O)/C=C1/Sc2ccccc2N1CC	0	-3	-1	5	8	x	x
O=C(O)CC12CC3CC(C1)CC(n1ncc(NCc4ccco4)c(Cl)c1=O)(C3)C2	7	1	-4	-2	3	x	x
CN(C)C1(CNC(=O)C2CCN(S(=O)(=O)c3c(Cl)cccc3Cl)CC2)CCCCC1	-2	6	0	1	2	x	x
Cc1c(OC(C)C(=O)NCc2ccncc2)ccc2c3c(c(=O)oc12)CCCC3 (stereo not drawn)	19*	-38	0	-3	2	17*	18
Nc1c(-c2ccccc2)nc(Cl)nc1-c1ccccc1	7	4	0	3	1	x	x
SMILES	IDE inh	IDE cell activ	TPT1 inhibitor	CSN inh	HNF4A DNA FP	IDE inh confirm	HEK cytotox
Cc1csc(-c2nc3ccccc3n2C(C(=O)Nc2c(C)cccc2C)C2CC2)c1 (stereo not drawn)	x	x	x	-4	0	x	x
C=CCc1cc(/C=C2/NC(=S)NC2=O)cc(OC)c1O	36*	-48	24	19	10	88*	8
O=C1Nc2ccccc2N(C(=O)c2ccc(-c3ccccc3)cc2)C1c1nc2ccccc2[nH]1 (stereo not drawn)	x	x	x	1	2	x	x
Cc1ccc(-n2sc3ccccc3c2=O)cc1	97*	-51	-2	-1	-3	32*	99*
CCOC(=O)c1c(C)[nH]c(C(=O)COC(=O)CNC(=O)c2ccccc2Cl)c1C	17*	2	-1	1	-4	1	13
CC(=O)C[C@H]1SC[C@@H](C(C)C)N1S(=O)(=O)c1ccc(C)cc1	x	x	x	-4	0	x	x
CCOc1ccc(/C=N/NC(=O)c2nnn(-c3nonc3N)c2-c2ccc(OCC)cc2)cc1	22*	4	-4	-1	0	4	7
COc1cccc(NC(=O)COC(=O)/C=C/c2c(C)nn(-c3ccccc3)c2C)c1	25*	-17	x	-2	2	21*	11
COc1ccc(N2CCN(c3nc4c(c(=O)n(C)c(=O)n4C)n3Cc3ccccc3)CC2)cc1	20*	-3	-1	-4	0	5	20
Cc1ccc(Cl)cc1N1CCN(C(=O)c2ccc3nc[nH]c3c2)CC1	19*	-19	0	-3	2	3	14
CCC(C)[C@H]1COCCS(=O)(=O)N1Cc1ccccc1 (stereo partly drawn)	-1	-7	-1	-6	4	x	x
O=c1c2ccccc2sn1-c1ccc(F)cc1	60*	-23	x	7	5	18*	64*
CC(=O)N/C(=C\c1ccccc1)C(=O)OCC(=O)NC(C)C12CC3CC(CC(C3)C1)C2 (stereo not drawn)	17*	-1	0	4	0	-5	15
O=C(NCc1ccc(F)cc1)c1cccc2c1C(=O)c1ccc(N3CCC(Cc4ccccc4)CC3)cc1S2(=O)=O	5	3	x	-74	-106	x	x
O=C(O)c1ccc2c(=O)n3c(nc2c1)/C(=C/c1ccc(F)cc1)CC3	-3	-7	-1	7	-1	x	x
Cc1ccn2cc(-c3ccc(NC(=O)c4ccco4)cc3)nc2c1	18*	-1	1	-2	1	5	21
O=C(/C=C/c1ccc(OCc2cccc(Cl)c2)cc1)N1CCOCC1	18*	-6	-4	1	0	10	18
COc1ccc(N=C(C)C2=C(O)c3ccccc3C2=O)cc1	18*	-5	0	0	1	7	16
CN(C)c1ccc(/C=C/C(=O)c2ccc3c(c2)OCO3)cc1	73*	-97	x	56	135	119*	10
